Shown are actives, neighbours in structure and some others; about 1.7% of the full set was active somewhere.
ZTA DNA inh: ZTA (EBV) inhibition in EBNA-1 counter-screen | inhibition, % at 11 µM | 320,000 tested, 0.15% active | P03206 | ZTA-DNA binding, fluorescence polarization; in the data active = inhibition above about 33%
PP1 inh: PP1-alpha (human) inhibition in PP5 counter-screen | P62136 | purified PP1alpha, OMFP fluorescence | inhibition, % at 6.7 µM | 320,000 tested, 0.9% active;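 active = inhibition above the mean inhibition of all tested compounds plus 3 SD, computed separately for each screening campaign, cut at about 15% in these data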
Target sequence (P62136 whole entry, looked up): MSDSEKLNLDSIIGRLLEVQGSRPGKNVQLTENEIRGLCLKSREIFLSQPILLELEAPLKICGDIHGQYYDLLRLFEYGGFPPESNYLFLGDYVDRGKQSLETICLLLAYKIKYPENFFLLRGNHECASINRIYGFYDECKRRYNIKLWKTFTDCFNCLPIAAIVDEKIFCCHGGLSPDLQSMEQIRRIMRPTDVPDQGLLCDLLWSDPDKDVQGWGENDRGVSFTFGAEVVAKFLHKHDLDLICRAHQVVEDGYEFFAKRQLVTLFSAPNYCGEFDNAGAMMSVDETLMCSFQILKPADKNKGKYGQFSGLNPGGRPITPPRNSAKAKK
EBNA-1 inhibitor: blocks EBNA-1 binding to DNA; 300,000 tested, 0.34% active; EBNA-1 DNA binding, fluorescence polarization; inhibition, % at 14.8 µM; in the data active = inhibition above about 28%
PP5 primary: blocks human protein phosphatase 5 activity | P53041 | AID 1987 | purified PP5c, OMFP substrate fluorescence | inhibition, % at 6.7 µM | 320,000 tested, 0.18% active;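 active = inhibition above the campaign's mean inhibition across all tested compounds plus 3 SD, cut at about 9.5% in these data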;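 note: 0% = DMSO only and 100% = 100 µM cantharidin control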
HCV core dimer: HCV core protein dimerization inhibition. TR-FRET GST/Flag-core106 dimerization, 1536-well. inhibition, % at 5 µM. 300,000 tested, 0.33% active. AID 1899;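 active = inhibition above the mean of all tested compounds plus 3 SD, set per screening campaign, cut at about 45% in these data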
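Assay system: Tagged HCV core106 pair (GST and Flag) | Buffer or medium: KF-containing HEPES buffer, pH 7.45, DTT, CHAPS, BSA | Also added: Eu donor and XL665 acceptor anti-tag antibodies | Dosing: One concentration, 5 µM, in 0.5% DMSO | Timing: 4 h at 22.5 °C | Technique: TR-FRET 671 and 617 nm emission | Repeats: Singlicate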
PP1 inh confirm: human PP1 phosphatase inhibition, confirmation. shares compounds with PP1 inh. purified PP1alpha, OMFP substrate fluorescence. inhibition, % at 6.7 µM. 1,900 tested, 52% active;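 active = mean PP1 inhibition above a set limit taken from the earlier primary screen, cut at about 15% in these data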
PP5 inh counter: inhibits human PP5 phosphatase in PP1 counter-screen | shares compounds with PP1 inh | purified PP5c, OMFP fluorescence | inhibition, % at 6.7 µM | 1,900 tested, 4% active | AID 2360;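 active = mean PP5 inhibition over triplicate wells above about 9.5% taken from the earlier PP1 screen, limit read from the data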
* marks the source's active call; other numbers are inactive results; x = not tested or not shown.

SMILES | ZTA DNA inh | PP1 inh | EBNA-1 inhibitor | PP5 primary | HCV core dimer | PP1 inh confirm | PP5 inh counter
Cc1cc(C(=O)C(C)OC(=O)c2ccc(NC(=O)CC#N)cc2)c(C)n1-c1ccccc1 (stereo not given) | 4 | 19* | 8 | 3 | 4 | 6 | 0
CC(C)(C)c1ccc(C(=O)Nc2ncn[nH]2)cc1 | 5 | 26* | 11 | 0 | 4 | 6 | -6
NC(=O)/C(=N\OC(=O)c1ccco1)c1nc(-c2ccc(Br)cc2)cs1 | 0 | 27* | 2 | 5 | -5 | 6 | -2
C=CCn1c(C)cc(C(=O)Cn2c(C(C)O)nc3ccccc32)c1C (stereo not given) | 13 | -4 | -6 | 1 | 1 | x | x
O=C(Cn1cnc2ccccc2c1=O)NCc1cccs1 | -9 | -3 | -4 | 2 | -1 | x | x
COc1cnc(-c2ccccn2)nc1Oc1c(C)cccc1C | 12 | 19* | 6 | 1 | -1 | 25* | -2
O=C(CNc1ccccc1OC(F)F)N1CCc2ccccc21 | -4 | -2 | -11 | 2 | 6 | x | x
Clc1cc(Cl)cc(C2=NCCC(c3ccccc3)O2)c1 (stereo not given) | -4 | 6 | -5 | 2 | -4 | x | x
COc1ccc(-c2cc(C(=O)NNC(=S)NC(=O)c3c(-c4ccccc4)noc3C)[nH]n2)cc1 | 3 | 18* | -1 | 2 | 18 | 17* | -1
COc1ccc(-n2c(COc3ccc(Cl)cc3)nnc2SCc2ccc(C#N)cc2)cc1 | 5 | 20* | -5 | 5 | 10 | 5 | 6
SC(COCc1ccccc1)CN1CCN(Cc2ccc3c(c2)OCO3)CC1 (stereo not given) | 9 | 25* | 0 | 0 | 1 | 2 | -4
CCN(CC)C(=O)c1[nH]cnc1C(=O)NC1CCN(C(=O)OC(C)(C)C)CC1 | 6 | -5 | x | 2 | x | x | x
O=C(NCc1ccccc1Br)c1cccc2c1C(=O)c1ccc(N3CCOCC3)cc1S2(=O)=O | 18 | 28* | x | -2 | x | 37* | -7
CC(=O)OCCCN1c2ccccc2Nc2nnc(-c3ccccc3)cc21 | 7 | 29* | -2 | 0 | 1 | 28* | -3
Cc1cccc(Nc2nnc(SCC(=O)Nc3cccc(S(=O)(=O)N4CCCCC4)c3)s2)c1 | 2 | 4 | 3 | 2 | 26 | x | x
CN1/C(=C\C=Nc2ccc3ccccc3c2)C(C)(C)c2ccccc21 | 8 | -1 | -11 | -2 | -5 | x | x
Cc1ccc(S(=O)(=O)N2CCCCC2)cc1NC(=O)c1cccs1 | -17 | -2 | x | 5 | x | x | x
O=C(O)c1ccccc1N/N=C/c1cc(Br)cc(Br)c1O | -6 | 23* | 12 | 1 | 11 | 11 | -1
COc1ccc(C(=O)Nc2ccc(C(=O)OCC(=O)c3ccccc3)cc2)cc1 | -6 | 7 | -7 | 0 | 22 | x | x

High-throughput results deposited in PubChem BioAssay by The Scripps Research Institute Molecular Screening Center.
